Results reported in ChEMBL document CHEMBL4422636, “Investigation of the structural requirements for N-methyl-D-aspartate receptor positive and negative allosteric modulators based on 2-naphthoic acid” (Eur J Med Chem, 2019).
Activity calls are given as the source filed them. The rule behind the calls is not given here.

Key:
[1] = molecular target: T1, Glutamate NMDA receptor; Grin1/Grin2a (Rattus norvegicus, UniProt P35439+Q00959); assay: Negative allosteric modulation of rat GluN1/GluN2A expressed in Xenopus laevis oocytes assessed as inhibition of L-glutamate/glycine-induced current response at holding potential -60 mV by two-electrode voltage clamp method; format: cell-based
How it was run: (§1)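 Oocytes injected with GluN1a plus GluN2A, 2B, 2C or 2D RNA (1:1–3 molar, 15–30 ng total) and kept in ND-96 at 17°C for 1–5 days. TEVC at −60 mV in HEPES-buffered NaCl/KCl/BaCl2 saline, pH 7.4. […] Curves were fitted to give EC50/IC50 and maximal potentiation or inhibition, mean ± s.e.m.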

[2] = molecular target: Glutamate receptor ionotropic, NMDA 2C (Rattus norvegicus) (UniProt Q00961); assay: Allosteric modulation of rat GluN2C expressed in Xenopus laevis oocytes assessed as L-glutamate/glycine-induced current response at 100 uM at holding potential -60 mV by two-electrode voltage clamp method relative to L-glutamate/glycine; format: cell-based
How it was run: (§2)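 GluN1a with one GluN2 subunit; RNAs mixed 1:1–3 molar, 15–30 ng total injected into Xenopus oocytes, which were held in ND-96 at 17°C for 1–5 days. TEVC at −60 mV in 116 mM NaCl, 2 mM KCl, 0.3 mM BaCl2, 5 mM HEPES, pH 7.4. […] Reported as % of agonist-alone response, mean ± s.e.m., n≥4.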

[3] = molecular target: Glutamate receptor ionotropic, NMDA 2D (Rattus norvegicus) (UniProt Q62645); assay: Allosteric modulation of rat GluN2D expressed in Xenopus laevis oocytes assessed as L-glutamate/glycine-induced current response at 100 uM at holding potential -60 mV by two-electrode voltage clamp method relative to L-glutamate/glycine; format: cell-based; how it was run: as §2
[4] = molecular target: Glutamate NMDA receptor; Grin1/Grin2a (Rattus norvegicus) (UniProt P35439+Q00959); assay: Negative allosteric modulation of rat GluN1/GluN2A expressed in Xenopus laevis oocytes assessed as inhibition of L-glutamate/glycine-induced current response at holding potential -60 mV by two-electrode voltage clamp method relative to untreated control; format: cell-based; parameters: concentration or dose not given beside the values; how it was run: as §1
[5] = molecular target: T2, Glutamate NMDA receptor; Grin1/Grin2c (Rattus norvegicus) (UniProt P35439+Q00961); assay: Negative allosteric modulation of rat GluN1/GluN2C expressed in Xenopus laevis oocytes assessed as inhibition of L-glutamate/glycine-induced current response at holding potential -60 mV by two-electrode voltage clamp method relative to untreated control; format: cell-based; parameters: concentration or dose not given beside the values; how it was run: as §1
[6] = molecular target: T3, Glutamate NMDA receptor; Grin1/Grin2c (Rattus norvegicus, UniProt P35439+Q00961); assay: Negative allosteric modulation of rat GluN1/GluN2C expressed in Xenopus laevis oocytes assessed as inhibition of L-glutamate/glycine-induced current response at holding potential -60 mV by two-electrode voltage clamp method; format: cell-based; how it was run: as §1
[7] = molecular target: Glutamate NMDA receptor; Grin1/Grin2b (Rattus norvegicus) (UniProt P35439+Q00960); assay: Negative allosteric modulation of rat GluN1/GluN2B expressed in Xenopus laevis oocytes assessed as inhibition of L-glutamate/glycine-induced current response at holding potential -60 mV by two-electrode voltage clamp method relative to untreated control; format: cell-based; parameters: concentration or dose not given beside the values; how it was run: as §1
[8] = molecular target: T4, Ionotropic glutamate receptor NMDA 1/2D (Rattus norvegicus, UniProt P35439+Q62645); assay: Negative allosteric modulation of rat GluN1/GluN2D expressed in Xenopus laevis oocytes assessed as inhibition of L-glutamate/glycine-induced current response at holding potential -60 mV by two-electrode voltage clamp method; format: cell-based; how it was run: as §1
[9] = molecular target: Glutamate receptor ionotropic, NMDA 2B (Rattus norvegicus) (UniProt Q00960); assay: Allosteric modulation of rat GluN2B expressed in Xenopus laevis oocytes assessed as L-glutamate/glycine-induced current response at 100 uM at holding potential -60 mV by two-electrode voltage clamp method relative to L-glutamate/glycine; format: cell-based; how it was run: as §2
[10] = molecular target: Ionotropic glutamate receptor NMDA 1/2D (Rattus norvegicus) (UniProt P35439+Q62645); assay: Negative allosteric modulation of rat GluN1/GluN2D expressed in Xenopus laevis oocytes assessed as inhibition of L-glutamate/glycine-induced current response at holding potential -60 mV by two-electrode voltage clamp method relative to untreated control; format: cell-based; parameters: concentration or dose not given beside the values; how it was run: as §1
[11] = Solubility of the compound at 100 uM; format: physicochemical
How it was run: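 Compounds were inspected for visible precipitation at the concentrations used in the oocyte assays.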

[12] = molecular target: Glutamate receptor ionotropic, NMDA 2A (Rattus norvegicus) (UniProt Q00959); assay: Allosteric modulation of rat GluN2A expressed in Xenopus laevis oocytes assessed as L-glutamate/glycine-induced current response at 100 uM at holding potential -60 mV by two-electrode voltage clamp method relative to L-glutamate/glycine; format: cell-based; how it was run: as §2
[13] = molecular target: T5, Glutamate NMDA receptor; Grin1/Grin2b (Rattus norvegicus, UniProt P35439+Q00960); assay: Negative allosteric modulation of rat GluN1/GluN2B expressed in Xenopus laevis oocytes assessed as inhibition of L-glutamate/glycine-induced current response at holding potential -60 mV by two-electrode voltage clamp method; format: cell-based; how it was run: as §1
[14] = molecular target: Glutamate receptor ionotropic, NMDA 2B (Rattus norvegicus) (UniProt Q00960); assay: Agonist activity at rat GluN2B expressed in Xenopus laevis oocytes assessed as effect on current response at holding potential -60 mV by two-electrode voltage clamp method relative to L-glutamate/glycine; format: cell-based; how it was run: as §2
[15] = molecular target: Glutamate receptor ionotropic, NMDA 2D (Rattus norvegicus) (UniProt Q62645); assay: Positive allosteric modulation of rat GluN2D expressed in Xenopus laevis oocytes assessed as potentiation of L-glutamate/glycine-induced current response at holding potential -60 mV by two-electrode voltage clamp method relative to L-glutamate/glycine; format: cell-based; parameters: concentration or dose not given beside the values; how it was run: as §1
[16] = molecular target: T5, Glutamate NMDA receptor; Grin1/Grin2b; assay: Positive allosteric modulation of rat GluN1/GluN2B expressed in Xenopus laevis oocytes assessed as potentiation of L-glutamate/glycine-induced current response at holding potential -60 mV by two-electrode voltage clamp method; format: cell-based; how it was run: as §1
[17] = molecular target: Glutamate receptor ionotropic, NMDA 2D (Rattus norvegicus) (UniProt Q62645); assay: Agonist activity at rat GluN2D expressed in Xenopus laevis oocytes assessed as effect on current response at holding potential -60 mV by two-electrode voltage clamp method relative to L-glutamate/glycine; format: cell-based; how it was run: as §2
[18] = molecular target: T3, Glutamate NMDA receptor; Grin1/Grin2c; assay: Positive allosteric modulation of rat GluN1/GluN2C expressed in Xenopus laevis oocytes assessed as potentiation of L-glutamate/glycine-induced current response at holding potential -60 mV by two-electrode voltage clamp method; format: cell-based; how it was run: as §1
[19] = molecular target: Glutamate receptor ionotropic, NMDA 2C (Rattus norvegicus) (UniProt Q00961); assay: Positive allosteric modulation of rat GluN2C expressed in Xenopus laevis oocytes assessed as potentiation of L-glutamate/glycine-induced current response at holding potential -60 mV by two-electrode voltage clamp method relative to L-glutamate/glycine; format: cell-based; parameters: concentration or dose not given beside the values; how it was run: as §1
[20] = molecular target: Glutamate receptor ionotropic, NMDA 2A (Rattus norvegicus) (UniProt Q00959); assay: Agonist activity at rat GluN2A expressed in Xenopus laevis oocytes assessed effect on current response at holding potential -60 mV by two-electrode voltage clamp method relative to L-glutamate/glycine; format: cell-based; how it was run: as §2
[21] = molecular target: Glutamate receptor ionotropic, NMDA 2B (Rattus norvegicus) (UniProt Q00960); assay: Positive allosteric modulation of rat GluN2B expressed in Xenopus laevis oocytes assessed as potentiation of L-glutamate/glycine-induced current response at holding potential -60 mV by two-electrode voltage clamp method relative to L-glutamate/glycine; format: cell-based; how it was run: as §1
[22] = molecular target: T1, Glutamate NMDA receptor; Grin1/Grin2a; assay: Positive allosteric modulation of rat GluN1/GluN2A expressed in Xenopus laevis oocytes assessed as potentiation of L-glutamate/glycine-induced current response at holding potential -60 mV by two-electrode voltage clamp method; format: cell-based; how it was run: as §1
[23] = molecular target: Glutamate receptor ionotropic, NMDA 2C (Rattus norvegicus) (UniProt Q00961); assay: Agonist activity at rat GluN2C expressed in Xenopus laevis oocytes assessed effect on current response at holding potential -60 mV by two-electrode voltage clamp method relative to L-glutamate/glycine; format: cell-based; how it was run: as §2
[24] = molecular target: T4, Ionotropic glutamate receptor NMDA 1/2D; assay: Positive allosteric modulation of rat GluN1/GluN2D expressed in Xenopus laevis oocytes assessed as potentiation of L-glutamate/glycine-induced current response at holding potential -60 mV by two-electrode voltage clamp method; format: cell-based; how it was run: as §1
[25] = molecular target: Glutamate receptor ionotropic, NMDA 2A (Rattus norvegicus) (UniProt Q00959); assay: Positive allosteric modulation of rat GluN2A expressed in Xenopus laevis oocytes assessed as potentiation of L-glutamate/glycine-induced current response at holding potential -60 mV by two-electrode voltage clamp method relative to L-glutamate/glycine; format: cell-based; parameters: concentration or dose not given beside the values; how it was run: as §1
[26] = molecular target: T2, Glutamate NMDA receptor; Grin1/Grin2c (Rattus norvegicus); assay: Negative allosteric modulation of rat GluN1/GluN2C expressed in Xenopus laevis oocytes assessed as inhibition of 300 uM glutamate/glycine-induced current response at 30 uM at -60 mV holding potential by two-electrode voltage clamp method; format: cell-based
[27] = molecular target: T2, Glutamate NMDA receptor; Grin1/Grin2c (Rattus norvegicus); assay: Negative allosteric modulation of rat GluN1/GluN2C expressed in Xenopus laevis oocytes assessed as inhibition of 10 uM glutamate/glycine-induced current response at 30 uM at -60 mV holding potential by two-electrode voltage clamp method; format: cell-based

Row | SMILES | IC50 [1] | Activity [2] | Activity [3] | Activity [4] | Activity [5] | IC50 [6] | Activity [7] | IC50 [8] | Activity [9] | Activity [10] | solubility [11] | Activity [12] | IC50 [13] | Activity [14] | Activity [15] | EC50 [16] | Activity [17] | EC50 [18] | Activity [20] | Activity [23] | further results
1 | O=C(O)c1cc2cc(-c3ccccc3)ccc2cc1O | 11 µM | 26.1% | 26.1% | 71.5% | 106% | 41.8 µM | 56.8% | 49.6 µM | 49.9% | 98.6% | Soluble | 28.4% | 97.8 µM | – | – | – | – | – | – | – | –
2 | CC(C)CCCc1ccc2cc(C(=O)O)ccc2c1 | – | 192% | 207% | – | – | – | – | – | 171% | – | Soluble | 171% | – | inactive | 88.4% | 34.6 µM | inactive | 37.2 µM | inactive | inactive | Activity [19]: 117%; Activity [21]: 102%; EC50 [22]: 28 µM; EC50 [24]: 28.9 µM; Activity [25]: 68.6%
3 | CC(C)CC#Cc1ccc2cc(C(=O)O)ccc2c1 | – | 125% | 110% | – | – | – | – | – | 99% | – | Soluble | 104% | – | inactive | – | – | inactive | – | inactive | inactive | –
4 | CC(C)CCC(C)c1ccc2cc(C(=O)O)ccc2c1 (racemic) | – | 337% | 317% | – | – | – | – | – | 225% | – | Soluble | 281% | – | inactive | 240% | 25 µM | inactive | 36.2 µM | inactive | inactive | Activity [19]: 263%; Activity [21]: 192%; EC50 [22]: 39.4 µM; EC50 [24]: 30.6 µM; Activity [25]: 277%
5 | O=C(O)c1cc2cc(/C=C/c3ccccc3[N+](=O)[O-])ccc2cc1O | 6 µM | 35.1% | 26.8% | 30.5% | 80.1% | 8.2 µM | 61.3% | 2.9 µM | 56.1% | 79.7% | Soluble | 80.5% | 32.2 µM | – | – | – | – | – | – | – | Activity [26]: Active; Activity [27]: Active
6 | CC(C)CCCc1ccc2ccc(C(=O)O)cc2c1 | – | 115% | 80% | – | – | – | – | – | 120% | – | Soluble | 123% | – | inactive | – | – | inactive | – | inactive | inactive | –
